Results on nine compounds are retold here after ChEMBL document CHEMBL1122735, “Synthesis and activity of novel nitropyrazines for use as hypoxic cell radiosensitizers” (J Med Chem, 1984).

The nature of data set [1]: Compound was evaluated for the chronic aerobic cytotoxicity in chinese hamster lung fibroblast like cells after 7 days exposure in air at 37 degree Centigrade. Format: cell-based, Cricetulus griseus. The following applies: 168 h. The method in brief: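 V79 379A Chinese hamster lung fibroblast-like cells kept in Eagle's MEM with fcs. Cells plated in Petri dishes and held with a range of sensitizer concentrations for 7 days at 37 °C in air plus 5% CO2, then colonies scored. The concentration reducing colony number to 50% was estimated.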

A short description of data set [2]: Compound was evaluated for the acute cytotoxicity chinese hamster lung fibroblast like cells after 2 hr exposure in nitrogen at 22 degree Centigrade. In kind it is cell-based, Cricetulus griseus. The method in brief:
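V79 379A Chinese hamster lung fibroblast-like cells, taken from log-phase suspension culture, allowed to attach to glass dishes in Eagle's MEM + 10% fcs at 37 °C for 2-3 h. Exposed to a range of sensitizer concentrations for 2 h at room temperature (22 °C) under N2 + 5% CO2. Sensitizer then replaced with fresh medium, followed by 7 days at 37 °C in air + 5% CO2 and colony scoring. Value is the concentration giving 75% colony-forming survival.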

The nature of data set [3]: Sensitizer enhancement ratio was reported at 10E-3 mol/dmE-3 concentration. The method in brief: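 Asynchronous log-phase V79 379A cells, attached to glass dishes, irradiated at room temperature with 250 kVp X-rays (0.5 mm Cu + 0.8 mm Al filter, 3.26 gray min-1) in the presence of sensitizer, triplicate dishes per point; colonies scored. ER = dose for 10^-2 survival without sensitizer divided by dose with sensitizer, or ratio of final linear survival-curve slopes.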

Data set [4] is described as follows: Partition coefficient which was measured in octanol-buffer system at pH 7, 22 degree Centigrade. Format: physicochemical. The note with it: octanol/water. The method in brief:
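Partition coefficient taken as C(octanol)/C(pH 7 buffer) at 22 °C.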

SMILES strings stand for the structures.

As to `COC(=O)c1nc(NCC(O)CO)cnc1[N+](=O)[O-]` (stereo not given), the Cytotoxicity in data set [1] was more than 500 µM. In data set [2], this compound gave an Acute toxicity of more than 5 mM. Further, in data set [3], the Ratio was determined as 1.3. This compound also came in with a Partition coefficient in data set [4] of 0.79.

Consider `COCC(O)Cn1ccnc1[N+](=O)[O-]` (stereo not given) [MISONIDAZOLE], for which, in data set [1], the Cytotoxicity is 1300 µM. Also, the Acute toxicity in data set [2] amounted to 30 mM. Besides, the Partition coefficient in data set [4] is 0.48.

With `O=[N+]([O-])c1cnc(NC(CO)C(O)CO)cn1` (stereo not given), the Cytotoxicity in data set [1] came out at 650 µM. The same compound gave an Acute toxicity in data set [2] of more than 5 mM. The Ratio in data set [3] is 1.1. The Partition coefficient in data set [4] is recorded as 0.13.

In data set [1], `O=[N+]([O-])c1nccnc1NCC(O)CO` (stereo not given) showed a Cytotoxicity of 27 µM. This compound also showed an Acute toxicity in data set [2] of 0.7 mM. Also, the Ratio in data set [3] worked out at 1.71. The Partition coefficient in data set [4] was 0.32.

Regarding `Nc1nc(NCCO)c(Cl)nc1[N+](=O)[O-]`, in data set [1], the Cytotoxicity is 260 µM. The Acute toxicity in data set [2] was more than 3 mM. Moreover, the Ratio in data set [3] was 1.22. The same compound displayed a Partition coefficient in data set [4] of 1.32.

In turn, `CC(=O)Nc1nc(N2CCN(C)CC2)c(Cl)nc1[N+](=O)[O-]` returned a Cytotoxicity in data set [1] of 25 µM. In data set [2], this compound returned an Acute toxicity of 0.16 mM. For the same compound, the Ratio in data set [3] turned out to be 1.5. This compound also yielded a Partition coefficient in data set [4] of 3.18.

Compound `CC(=O)Nc1nc(NC(CO)C(O)CO)c(Cl)nc1[N+](=O)[O-]` (stereo not given) came in with a Cytotoxicity in data set [1] of 400 µM. The compound further yielded an Acute toxicity in data set [2] of more than 3.3 mM. The Ratio in data set [3] is 1.35. Further, the Partition coefficient in data set [4] was 0.22.

`CC(=O)Nc1nc(NCC(O)CO)c(Cl)nc1[N+](=O)[O-]` (stereo not given) gave a Cytotoxicity in data set [1] of 96 µM. Further, the Acute toxicity in data set [2] was determined as 4 mM. The Ratio in data set [3] was found to be 1.3. The Partition coefficient in data set [4] was found to be 1.01.

In data set [1], `Nc1nc(NCC(O)CO)c(Cl)nc1[N+](=O)[O-]` (stereo not given) came in with a Cytotoxicity of 580 µM. In data set [2], this compound returned an Acute toxicity of more than 4 mM. Further, the Ratio in data set [3] amounted to 1.25. The Partition coefficient in data set [4] was 0.6.
